Assay results: ChEMBL document CHEMBL3526053, “Species-dependent uptake of glycylsarcosine but not oseltamivir in Pichia pastoris expressing the rat, mouse, and human intestinal peptide transporter PEPT1” (Drug Metab Dispos, 2012)

Experiments:
Assay type in all cases: ADME
[1] = target: T1, Solute carrier family 15 member 1 (Rattus norvegicus, UniProt P51574); assay: Drug uptake in Pichia pastoris GS115 expressing rat recombinant PEPT1 at 5 uM after 30s by dual-channel liquid scintillation counting analysis in presence of cefazolin relative to control; settings: 0.5 min
T1 sequence (P51574 whole entry): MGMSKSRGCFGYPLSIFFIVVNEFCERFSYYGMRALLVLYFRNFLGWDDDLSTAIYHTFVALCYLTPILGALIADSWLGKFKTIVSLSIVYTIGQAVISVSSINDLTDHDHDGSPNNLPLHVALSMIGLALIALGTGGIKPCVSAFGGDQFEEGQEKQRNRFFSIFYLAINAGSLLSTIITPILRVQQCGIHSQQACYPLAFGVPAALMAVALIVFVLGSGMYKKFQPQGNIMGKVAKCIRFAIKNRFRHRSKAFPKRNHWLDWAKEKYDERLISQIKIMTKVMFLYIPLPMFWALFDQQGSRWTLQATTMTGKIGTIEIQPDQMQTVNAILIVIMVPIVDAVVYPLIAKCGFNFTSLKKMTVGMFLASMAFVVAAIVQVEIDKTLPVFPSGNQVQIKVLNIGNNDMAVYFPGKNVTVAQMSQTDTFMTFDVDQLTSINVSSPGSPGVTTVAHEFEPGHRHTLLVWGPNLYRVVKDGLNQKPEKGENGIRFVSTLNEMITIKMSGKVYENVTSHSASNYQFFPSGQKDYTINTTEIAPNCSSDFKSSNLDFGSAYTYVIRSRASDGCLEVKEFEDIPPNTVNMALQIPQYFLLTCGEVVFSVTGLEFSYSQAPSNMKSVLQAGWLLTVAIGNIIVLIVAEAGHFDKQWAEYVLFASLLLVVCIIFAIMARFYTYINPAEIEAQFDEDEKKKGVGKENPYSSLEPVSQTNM
Summary of the method: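 Rat PEPT1 (pPIC3.5K-rPept1) in GS115 His+Mut+ transformant, methanol-induced 20-24 hr in BMMY at 30°C, washed into 100 mM potassium phosphate pH 6.5. [3H]GlySar final 5.0 µM with inhibitor at 10 mM, 30 sec at 24°C. Counts taken by liquid scintillation after 24 hr standing. Values are vector-subtracted and given as % of buffer control. Mean ± SE, n=3.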

[2] = target: T2, Solute carrier family 15 member 1 (Homo sapiens, UniProt P46059); assay: Activity at human recombinant PEPT1 expressed in Pichia pastoris GS115 assessed as non-saturable rate constant after 30s by dual-channel liquid scintillation counting analysis
T2 sequence (P46059 whole entry): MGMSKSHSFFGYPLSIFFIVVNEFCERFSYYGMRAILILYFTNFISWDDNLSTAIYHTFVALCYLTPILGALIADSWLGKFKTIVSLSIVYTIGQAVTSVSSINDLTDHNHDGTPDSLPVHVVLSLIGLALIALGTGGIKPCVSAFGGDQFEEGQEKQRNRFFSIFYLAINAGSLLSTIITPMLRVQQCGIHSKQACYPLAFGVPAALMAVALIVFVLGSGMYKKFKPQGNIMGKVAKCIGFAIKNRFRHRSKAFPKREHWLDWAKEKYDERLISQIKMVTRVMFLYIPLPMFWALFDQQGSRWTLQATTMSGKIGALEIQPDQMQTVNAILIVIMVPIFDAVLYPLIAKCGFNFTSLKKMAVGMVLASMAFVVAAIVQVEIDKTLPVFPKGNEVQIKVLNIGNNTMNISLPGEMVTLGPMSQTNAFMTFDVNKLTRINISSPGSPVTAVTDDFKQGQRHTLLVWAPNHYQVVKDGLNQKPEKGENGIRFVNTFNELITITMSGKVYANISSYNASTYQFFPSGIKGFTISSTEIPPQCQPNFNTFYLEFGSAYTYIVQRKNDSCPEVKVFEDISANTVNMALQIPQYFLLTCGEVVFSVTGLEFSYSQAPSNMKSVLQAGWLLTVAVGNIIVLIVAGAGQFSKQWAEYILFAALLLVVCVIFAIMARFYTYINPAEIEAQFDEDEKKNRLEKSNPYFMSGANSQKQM
Summary of the method: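 [3H]GlySar concentration series 0.005-10 mM, 30-s uptake at 24°C in 100 mM potassium phosphate pH 6.5. Cells come from His+Mut+ GS115 transformants induced 20-24 h in methanol medium. Uptake is normalised to OD600. Data are fitted to Michaelis-Menten plus a first-order nonsaturable term (Kd), weighting unity. Parameters are mean ± SE (n=9).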

[3] = target: T3, Solute carrier family 15 member 1 (Mus musculus, UniProt Q9JIP7); assay: Drug uptake in Pichia pastoris GS115 expressing mouse recombinant PEPT1 at 5 uM after 30s by dual-channel liquid scintillation counting analysis in presence of GlyPro relative to control; settings: 0.5 min
T3 sequence (Q9JIP7 whole entry): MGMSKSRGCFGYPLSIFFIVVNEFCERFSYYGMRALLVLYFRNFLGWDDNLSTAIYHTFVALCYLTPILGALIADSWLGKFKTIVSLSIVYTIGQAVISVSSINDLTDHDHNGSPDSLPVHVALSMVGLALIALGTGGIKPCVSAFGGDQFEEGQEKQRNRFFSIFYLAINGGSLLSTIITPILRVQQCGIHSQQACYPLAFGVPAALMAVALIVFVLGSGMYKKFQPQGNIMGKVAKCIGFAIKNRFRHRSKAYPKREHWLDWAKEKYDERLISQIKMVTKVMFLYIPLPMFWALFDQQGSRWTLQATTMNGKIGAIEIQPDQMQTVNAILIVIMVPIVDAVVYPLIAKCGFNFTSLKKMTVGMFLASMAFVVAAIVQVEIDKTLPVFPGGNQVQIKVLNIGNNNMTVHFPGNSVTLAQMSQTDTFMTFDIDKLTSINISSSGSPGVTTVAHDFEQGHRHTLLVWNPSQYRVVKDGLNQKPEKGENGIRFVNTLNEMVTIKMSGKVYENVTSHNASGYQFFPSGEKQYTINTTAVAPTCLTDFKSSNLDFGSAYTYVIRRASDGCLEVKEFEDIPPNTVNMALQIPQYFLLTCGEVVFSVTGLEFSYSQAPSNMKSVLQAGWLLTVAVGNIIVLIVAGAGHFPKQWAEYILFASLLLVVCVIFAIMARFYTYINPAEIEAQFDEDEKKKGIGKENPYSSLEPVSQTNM
Summary of the method: (§1)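 [3H]GlySar 5.0 µM final, 30-s uptake at 24°C in 100 mM potassium phosphate pH 6.5, with or without a potential inhibitor at 10 mM. Cells are methanol-induced transformants. Values are vector-subtracted and expressed as percent of buffer control. Mean ± SE (n=3). ANOVA with Dunnett's test.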

[4] = target: T3, Solute carrier family 15 member 1; assay: Drug uptake in Pichia pastoris GS115 expressing mouse recombinant PEPT1 at 5 uM after 30s by dual-channel liquid scintillation counting analysis in presence of SITS relative to control; settings: 0.5 min; summary of the method: as §1
[5] = target: T2, Solute carrier family 15 member 1; assay: Drug uptake in Pichia pastoris GS115 expressing human recombinant PEPT1 at 5 uM after 30s by dual-channel liquid scintillation counting analysis relative to control; settings: 0.5 min; summary of the method: as §1

Drug uptake [1]: 93.7%
Kd [2]: 2.21 uL/OD/min
Drug uptake [3]: 1.9%
Drug uptake [4]: 86.1%
Drug uptake [5]: 100%
Compound: [3H]C(C(=O)O)N(C)C(=O)CN (stereo not given)
